The values that follow come from the M2OR odorant receptor database.

What all share (settings): stereoisomer not certain
The subject of one assay is Q8VF87 L210I. In a few lines: (§1)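 Values were gathered from published papers (main text and supplementary material), with extra details requested from the original authors when needed, and checked for typos and inconsistencies. Each receptor–molecule pair is called responsive (active) if the original authors judged the measured signal statistically different from baseline, and non-responsive (inactive) otherwise. Assay methods varied by source, often transient mammalian cell-line luciferase assays. Recorded details include cell line, G-protein, co-transfected protein and tags.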

Assay [1] relates to Q8VF87 V108T E162D V184F I202L L210I A279V. The gist of the method: as §1
Assay [2] relates to Q8VF87 V108T E162D V184F I202L L210I. The gist of the method: as §1
Assay [3] has as its system Q8VF87 V108T E162D V184F I202L. The gist of the method: as §1
The subject of another assay is Q8VF87 V108T E162D V184F. In a few lines:
as §1

A further assay concerns Q8VF87 V108T E162D. The gist of the method:
as §1

In a further assay the test system is Q8VF87 V108T. The gist of the method: as §1
The test system of another assay is Q8VF87 V184F. The gist of the method: as §1
For a further assay, the target named is UniProt A0PK57. The gist of the method:
as §1

In a further assay the target is UniProt A2ASV2. In a few lines:
as §1

Sequence of UniProt A2ASV2 (A2ASV2 as listed by the source): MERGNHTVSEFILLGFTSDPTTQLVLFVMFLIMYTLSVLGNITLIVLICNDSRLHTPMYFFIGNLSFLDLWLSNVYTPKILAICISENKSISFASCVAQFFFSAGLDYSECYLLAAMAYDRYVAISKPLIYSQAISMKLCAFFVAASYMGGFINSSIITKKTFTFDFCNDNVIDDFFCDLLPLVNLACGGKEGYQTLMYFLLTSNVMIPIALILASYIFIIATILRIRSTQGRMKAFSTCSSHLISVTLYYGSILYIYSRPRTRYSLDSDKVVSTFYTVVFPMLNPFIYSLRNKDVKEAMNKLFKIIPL
Sequence of UniProt A0PK57 (A0PK57 as listed by the source): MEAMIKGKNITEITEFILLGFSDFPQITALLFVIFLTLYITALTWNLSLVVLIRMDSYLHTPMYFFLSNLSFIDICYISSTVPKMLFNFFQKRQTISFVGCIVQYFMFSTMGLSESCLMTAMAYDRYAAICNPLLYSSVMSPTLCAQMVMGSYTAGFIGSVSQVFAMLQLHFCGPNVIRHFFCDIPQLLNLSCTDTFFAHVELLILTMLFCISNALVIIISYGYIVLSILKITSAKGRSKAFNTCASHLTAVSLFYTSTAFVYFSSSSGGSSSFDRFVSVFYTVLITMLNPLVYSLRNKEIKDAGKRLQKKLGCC

For `CCC(S)C(C)CO` (stereo unspecified), the “odorant receptor agonist call” value (with Q8VF87 L210I; in assay [1]; in assay [2]; in assay [3]; with Q8VF87 V108T E162D V184F; in the assay with Q8VF87 V108T E162D) was “inactive” in each case. In addition, the “odorant receptor agonist call” value with Q8VF87 V108T and in the assay with Q8VF87 V184F was “inactive” throughout.
On to `CC1CCCCCCCCCCCCC(=O)C1` (stereo unspecified), for which, in the assay with UniProt A0PK57, the “odorant receptor agonist call” value was “inactive”.
Turning to `O=C1CCOc2ccccc21`, the “odorant receptor agonist call” value with UniProt A2ASV2 was “inactive”.
Still for that read-out and setting: the same measure for `O=c1ccc2ccccc2o1`: “active”.
